Assays:
L5178Y [1] = experiment: Induction frequency for L5178Y cells was evaluated at dose 0.005 mg/mL in dark condition (expt-II); type: functional, Mus musculus
Summary of the method: (§1)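 L5178Y suspension cells (3 × 10^6/mL, 5% CO2, 37 °C, shaking) exposed 20 h without activating enzyme; light arm irradiated 6.5 min (Hg lamp, <340 nm filtered). Cells washed, grown 24 h more and kept at 3 × 10^5/mL. Viability from 200 cells in soft agar; TFT (0.1 mg/mL) resistant colonies from 10^6 cells in triplicate dishes, counted at 10 days.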

[2] = Ability to block cleavage of G/GNCC site in Restriction endonuclease Sau961 with the test compound/DNA ratio 1:8(no. of sites=15); - = no activation
Summary of the method: (§2)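 pBR322 plasmid mixed with drug at 0.015, 0.12 or 0.48 mM (drug:DNA 1:8, 1:1 or 4:1), equilibrated on ice 30 min in the dark in 5 mM potassium phosphate pH 5.5, then irradiated 1 h with a medium-pressure Hg lamp (<340 nm filtered); dark set kept as control. Digested overnight with 10× excess enzyme plus DTT; fragments resolved on 1.2% agarose in TBE.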

L5178Y [3] = experiment: Relative toxicity against mammalian L5178Y cells at dose 0.005 mg/mL in dark condition (expt-II); type: functional, Mus musculus
Summary of the method: (§3)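 L5178Y mouse cells in suspension, 3 × 10^6 cells/mL, were exposed for 20 h at 37 °C in a shaker at 150 rpm under 5% CO2, without an activating enzyme. Light arms were irradiated for 6.5 min with a medium-pressure Hg lamp filtered to remove light below 340 nm; dark arms were not. Toxicity was taken as the Coulter-counted density of treated cells versus solvent control.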

L5178Y [4] = experiment: Viability of L5178Y cells was evaluated at dose 0.005 mg/mL in dark condition (expt-II); type: functional, Mus musculus
Summary of the method: (§4)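 L5178Y cells were exposed for 20 h at 3 × 10^6 cells/mL. Light arms then received 6.5 min of Hg-lamp irradiation filtered to remove light below 340 nm. Cells were washed twice in Fischer's medium, grown a further 24 h and held at 3 × 10^5 cells/mL. For viability, 200 cells were plated in soft-agar cloning medium in triplicate dishes, and colonies were counted by an automated counter after 10 days.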

L5178Y [5] = experiment: Mutation frequency for L5178Y cells was evaluated at dose 0.005 mg/mL in dark condition (expt-II); type: functional, Mus musculus; summary of the method: as §1
L5178Y [6] = experiment: Mutation frequency for L5178Y cells was evaluated at dose 0.005 mg/mL in light condition (expt-II); type: functional, Mus musculus; summary of the method: as §1
[7] = Half-life was evaluated in water in the absence of light; type: ADME
L5178Y [8] = experiment: Mean value of mutation induction for L5178Y cells was evaluated at dose 0.005 mg/mL in dark condition (expt-II); type: functional, Mus musculus
Summary of the method: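 L5178Y cells in suspension culture, gassed with 5% CO2 in air, shaken at 150 rpm, 37 °C. Cells at 3 × 10^6/mL were dosed for 20 h, unirradiated and without activating enzyme, then washed twice in Fop and grown 24 h more. TFT-resistant mutants came from 10^6 cells plated in three dishes of cloning medium with 0.1 mg/mL TFT, colonies counted at 10 days; frequency expressed ×10^6.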

[9] = Ability to block cleavage of G/GNCC site in Restriction endonuclease Sau961 with the test compound/DNA ratio 1(no. of sites=15); - = no activation; summary of the method: as §2
L5178Y [10] = experiment: Relative toxicity against mammalian L5178Y cells at dose 0.005 mg/mL in light condition (expt-II); type: functional, Mus musculus; summary of the method: as §3
L5178Y [11] = experiment: Relative mutation induction for L5178Y cells was evaluated at dose 0.005 mg/mL in light condition (expt-II); type: functional, Mus musculus; summary of the method: as §1
L5178Y [12] = experiment: Induction frequency for L5178Y cells was evaluated at dose 0.005 mg/mL in light condition (expt-II); type: functional, Mus musculus; summary of the method: as §1
L5178Y [13] = experiment: Relative mutation induction for L5178Y cells was evaluated at dose 0.005 mg/mL in dark condition (expt-II); type: functional, Mus musculus; summary of the method: as §1
[14] = Half-life was evaluated in water in the presence of light; type: ADME
L5178Y [15] = experiment: Mean value of mutation induction for L5178Y cells was evaluated at dose 0.005 mg/mL in light condition (expt-II); type: functional, Mus musculus; summary of the method: as §1
L5178Y [16] = experiment: Viability of L5178Y cells was evaluated at dose 0.005 mg/mL in light condition (expt-II); type: functional, Mus musculus; summary of the method: as §4

SMILES: COc1cc(NS(C)(=O)=O)ccc1Nc1c2ccccc2nc2ccccc12 [AMSACRINE]
- Induced frequency (L5178Y [1]): 439
- inhibition [2]: no activation
- Relative toxicity (L5178Y [3]): 62
- Viability (L5178Y [4]): 20
- Mutation frequency (L5178Y [5]): 577 10e6 F
- Mutation frequency (L5178Y [6]): 862 10e6 F
- half-life [7]: > 336 h
- Mean value (L5178Y [8]): 57.7
- inhibition [9]: no activation
- Relative toxicity (L5178Y [10]): 62
- Relative activity (L5178Y [11]): 10
- Induced frequency (L5178Y [12]): 733
- Relative activity (L5178Y [13]): 67
- half-life [14]: 24 h
- Mean value (L5178Y [15]): 53
- Viability (L5178Y [16]): 12.3

From ChEMBL document CHEMBL1124747, “Properties of the nucleic acid photoaffinity labeling agent 3-azidoamsacrine” (J Med Chem, 1990)
